Results published in ChEMBL document CHEMBL5724801, “EUbOPEN Chemogenomics Library - Multiplex” (2024).
“And” between values parts separate entries of the source, which are not always exact repeats. Identical values can stand only once.

System: U2OS
Test: Multiplex assay against U2OS
Format: toxicity, cell-based
Conditions: human
In short: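 Cells were classed with CellPathfinder machine-learning gating, first as Hoechst high-intensity objects or normal cells, then (normal cells) as healthy, pyknosed or fragmented nuclei, and finally (pyknosed cells) as mitotic or apoptotic. Staining of live cells at seeding used Hoechst33342, BioTracker Green Microtubule Cytoskeleton Dye, MitoTracker Red and Annexin V Alexa Fluor 680, with imaging on a CQ1 microscope at 37°C and 5% CO2 after compound addition. Tubulin, mitochondrial-mass and membrane-permeability phenotypes are per cents of healthy-nucleus cells.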

[1] = 12 h, 1 µM, compound concentration 1 uM
[2] = 12 h, 10 µM, compound concentration 10 uM
[3] = 24 h, 1 µM, compound concentration 1 uM
[4] = 24 h, 10 µM, compound concentration 10 uM
[5] = 48 h, 1 µM, compound concentration 1 uM
[6] = 48 h, 10 µM, compound concentration 10 uM

How did the “Population Apoptotic (%)” value [1] turn out when COc1cc(N2CCN(C)CC2)ccc1Nc1nccc(-c2cn(C)c3cnccc23)n1 was run?
The value was 42.42% and 21.43%.

What about the “Population Fragmented Nuclei (%)” value [1] of the same molecule?
The value was 1.36% and 2.74%.

And the “Population Healthy Nuclei (%)” value [1]?
The value was 89.7% and 78.08%.

What about the “Population Hoechst High Intensity Objects (%)” value [1] of the same molecule?
Its value is 0.27% and 0%.

And the “Population Membrane Permeable-Phenotype (%)” value [1]?
The value was 5.14% and 14.04%.

And the “Population Mitotic Cells (%)” value [1]?
The value was 57.58% and 78.57%.

And the “Population Normal (%)” value [1]?
Its value is 99.73% and 100%.

What about the “Population Pyknosed Nuclei (%)” value [1] of the same molecule?
The value was 8.94% and 19.18%.

What about the “Population Tubulin-Different-Phenotype (%)” value [1] of the same molecule?
The value was 5.14% and 4.39%.

What about the “Total Cell Count” value [1] of the same molecule?
The value was 370 and 146.

And the “Population Apoptotic (%)” value [2]?
The value was 48.67% and 23.94%.

And the “Population Fragmented Nuclei (%)” value [2]?
The value was 6.32% and 4.8%.

What about the “Population Healthy Nuclei (%)” value [2] of the same molecule?
Its value is 61.21% and 38.4%.

What about the “Population Hoechst High Intensity Objects (%)” value [2] of the same molecule?
Its value is 0%.

What about the “Population Membrane Permeable-Phenotype (%)” value [2] of the same molecule?
Its value is 33.33% and 66.67%.

What about the “Population Mitotic Cells (%)” value [2] of the same molecule?
Its value is 51.33% and 76.06%.

And the “Population Normal (%)” value [2]?
The value was 100%.

What about the “Population Pyknosed Nuclei (%)” value [2] of the same molecule?
Its value is 32.47% and 56.8%.

And the “Population Tubulin-Different-Phenotype (%)” value [2]?
The value was 60.56% and 58.33%.

And the “Total Cell Count” value [2]?
Its value is 348 and 125.

And the “Population Apoptotic (%)” value [3]?
The value was 46.67% and 20.69%.

And the “Population Fragmented Nuclei (%)” value [3]?
The value was 0.88% and 3.53%.

And the “Population Healthy Nuclei (%)” value [3]?
Its value is 89.18% and 79.41%.

What about the “Population Hoechst High Intensity Objects (%)” value [3] of the same molecule?
The value was 0%.

What about the “Population Membrane Permeable-Phenotype (%)” value [3] of the same molecule?
The value was 3.96% and 9.63%.

And the “Population Mitotic Cells (%)” value [3]?
Its value is 53.33% and 79.31%.

And the “Population Normal (%)” value [3]?
Its value is 100%.

What about the “Population Pyknosed Nuclei (%)” value [3] of the same molecule?
The value was 9.93% and 17.06%.

And the “Population Tubulin-Different-Phenotype (%)” value [3]?
The value was 3.71% and 5.19%.

And the “Total Cell Count” value [3]?
Its value is 453 and 170.

What about the “Population Apoptotic (%)” value [4] of the same molecule?
Its value is 79.82% and 63.75%.

And the “Population Fragmented Nuclei (%)” value [4]?
Its value is 10.27% and 17.39%.

And the “Population Healthy Nuclei (%)” value [4]?
Its value is 55.29% and 24.64%.

And the “Population Hoechst High Intensity Objects (%)” value [4]?
Its value is 0%.

And the “Population Membrane Permeable-Phenotype (%)” value [4]?
The value was 25.68% and 44.12%.

What about the “Population Mitotic Cells (%)” value [4] of the same molecule?
Its value is 20.18% and 36.25%.

What about the “Population Normal (%)” value [4] of the same molecule?
Its value is 100%.

What about the “Population Pyknosed Nuclei (%)” value [4] of the same molecule?
Its value is 34.44% and 57.97%.

And the “Population Tubulin-Different-Phenotype (%)” value [4]?
The value was 53.55% and 44.12%.

And the “Total Cell Count” value [4]?
Its value is 331 and 138.

And the “Population Apoptotic (%)” value [5]?
The value was 46.51% and 48.94%.

What about the “Population Fragmented Nuclei (%)” value [5] of the same molecule?
Its value is 1.87% and 5.31%.

And the “Population Healthy Nuclei (%)” value [5]?
The value was 87.42% and 75.51%.

And the “Population Hoechst High Intensity Objects (%)” value [5]?
Its value is 0%.

What about the “Population Membrane Permeable-Phenotype (%)” value [5] of the same molecule?
The value was 1.42% and 4.86%.

What about the “Population Mitotic Cells (%)” value [5] of the same molecule?
Its value is 53.49% and 51.06%.

And the “Population Normal (%)” value [5]?
The value was 100%.

And the “Population Pyknosed Nuclei (%)” value [5]?
Its value is 10.71% and 19.18%.

What about the “Population Tubulin-Different-Phenotype (%)” value [5] of the same molecule?
The value was 2.14% and 3.78%.

And the “Population Apoptotic (%)” value [6]?
The value was 82.73% and 95.65%.

What about the “Population Fragmented Nuclei (%)” value [6] of the same molecule?
The value was 15.62% and 15.79%.

And the “Population Hoechst High Intensity Objects (%)” value [6]?
Its value is 0%.

What about the “Population Membrane Permeable-Phenotype (%)” value [6] of the same molecule?
The value was 15.15% and 25%.

What about the “Population Normal (%)” value [6] of the same molecule?
The value was 100%.

What about the “Population Pyknosed Nuclei (%)” value [6] of the same molecule?
Its value is 30.14% and 69.17%.

And the “Population Tubulin-Different-Phenotype (%)” value [6]?
The value was 53.54% and 40%.

What about the “Total Cell Count” value [6] of the same molecule?
The value was 365 and 133.

For O=C1NC(NC23CC4CC(CC(C4)C2)C3)=N/C1=C\c1ccc2ncsc2c1, which “Population Apoptotic (%)” value [1] is on record?
Its value is 51.02% and 44.83%.

And the “Population Fragmented Nuclei (%)” value [1]?
The value was 17.88% and 22.19%.

What about the “Population Healthy Nuclei (%)” value [1] of the same molecule?
Its value is 75% and 69.66%.

What about the “Population Hoechst High Intensity Objects (%)” value [1] of the same molecule?
Its value is 0.86% and 0%.

What about the “Population Membrane Permeable-Phenotype (%)” value [1] of the same molecule?
Its value is 0.97% and 3.63%.

What about the “Population Mitochondria Different-Phenotype (%)” value [1] of the same molecule?
The value was 0% and 3.23%.

And the “Population Mitotic Cells (%)” value [1]?
The value was 48.98% and 55.17%.

What about the “Population Normal (%)” value [1] of the same molecule?
Its value is 99.14% and 100%.

What about the “Population Pyknosed Nuclei (%)” value [1] of the same molecule?
Its value is 7.12% and 8.15%.

And the “Population Tubulin-Different-Phenotype (%)” value [1]?
The value was 0.58% and 2.82%.

And the “Total Cell Count” value [1]?
The value was 694 and 356.

And the “Population Apoptotic (%)” value [2]?
The value was 44.44% and 38.46%.

And the “Population Fragmented Nuclei (%)” value [2]?
The value was 64.07% and 81%.

What about the “Population Healthy Nuclei (%)” value [2] of the same molecule?
The value was 21.59% and 11.58%.

What about the “Population Membrane Permeable-Phenotype (%)” value [2] of the same molecule?
The value was 0.82% and 0%.

And the “Population Mitochondria Different-Phenotype (%)” value [2]?
The value was 0% and 1.41%.

What about the “Population Mitotic Cells (%)” value [2] of the same molecule?
Its value is 55.56% and 61.54%.

What about the “Population Normal (%)” value [2] of the same molecule?
Its value is 52.03% and 84.32%.

What about the “Population Pyknosed Nuclei (%)” value [2] of the same molecule?
Its value is 14.34% and 7.42%.

And the “Population Tubulin-Different-Phenotype (%)” value [2]?
Its value is 0% and 1.41%.

What about the “Total Cell Count” value [2] of the same molecule?
Its value is 1086 and 1454.

What about the “Population Apoptotic (%)” value [3] of the same molecule?
The value was 50% and 44.68%.

And the “Population Fragmented Nuclei (%)” value [3]?
The value was 19.28% and 20.63%.

What about the “Population Healthy Nuclei (%)” value [3] of the same molecule?
The value was 75.17% and 67.96%.

And the “Population Hoechst High Intensity Objects (%)” value [3]?
Its value is 0.69% and 0%.

What about the “Population Membrane Permeable-Phenotype (%)” value [3] of the same molecule?
The value was 1.48% and 2.86%.

What about the “Population Mitochondria Different-Phenotype (%)” value [3] of the same molecule?
The value was 0.37% and 5.71%.

What about the “Population Mitotic Cells (%)” value [3] of the same molecule?
Its value is 50% and 55.32%.

And the “Population Normal (%)” value [3]?
Its value is 99.31% and 100%.

What about the “Population Pyknosed Nuclei (%)” value [3] of the same molecule?
The value was 5.55% and 11.41%.

What about the “Population Tubulin-Different-Phenotype (%)” value [3] of the same molecule?
Its value is 2.03% and 2.86%.

What about the “Total Cell Count” value [3] of the same molecule?
The value was 726 and 412.

What about the “Population Apoptotic (%)” value [4] of the same molecule?
Its value is 45.1% and 35.71%.

And the “Population Fragmented Nuclei (%)” value [4]?
Its value is 58.49% and 84.85%.

And the “Population Healthy Nuclei (%)” value [4]?
Its value is 17.9% and 8.37%.

And the “Population Membrane Permeable-Phenotype (%)” value [4]?
The value was 0%.

And the “Population Mitochondria Different-Phenotype (%)” value [4]?
The value was 0%.

And the “Population Mitotic Cells (%)” value [4]?
Its value is 54.9% and 64.29%.

And the “Population Normal (%)” value [4]?
The value was 60.11% and 86.9%.

What about the “Population Tubulin-Different-Phenotype (%)” value [4] of the same molecule?
The value was 0%.

What about the “Total Cell Count” value [4] of the same molecule?
Its value is 1078 and 1664.

What about the “Population Apoptotic (%)” value [5] of the same molecule?
Its value is 50% and 51.75%.

And the “Population Fragmented Nuclei (%)” value [5]?
The value was 22.08% and 20.53%.

What about the “Population Healthy Nuclei (%)” value [5] of the same molecule?
The value was 72.6% and 58%.

And the “Population Hoechst High Intensity Objects (%)” value [5]?
Its value is 3.35% and 1.12%.

And the “Population Membrane Permeable-Phenotype (%)” value [5]?
The value was 1.27% and 2.27%.

What about the “Population Mitochondria Different-Phenotype (%)” value [5] of the same molecule?
The value was 0.32% and 9.42%.

And the “Population Mitotic Cells (%)” value [5]?
The value was 50% and 48.25%.

What about the “Population Normal (%)” value [5] of the same molecule?
The value was 96.65% and 98.88%.

What about the “Population Tubulin-Different-Phenotype (%)” value [5] of the same molecule?
Its value is 2.23% and 2.6%.

What about the “Total Cell Count” value [5] of the same molecule?
The value was 895 and 537.

And the “Population Apoptotic (%)” value [6]?
Its value is 51.13% and 47.24%.

And the “Population Fragmented Nuclei (%)” value [6]?
The value was 58.82% and 85.02%.

What about the “Population Healthy Nuclei (%)” value [6] of the same molecule?
Its value is 12.73% and 6.82%.

What about the “Population Hoechst High Intensity Objects (%)” value [6] of the same molecule?
Its value is 31% and 15.76%.

And the “Population Membrane Permeable-Phenotype (%)” value [6]?
Its value is 0% and 1.89%.

What about the “Population Mitochondria Different-Phenotype (%)” value [6] of the same molecule?
The value was 0% and 0.94%.

And the “Population Mitotic Cells (%)” value [6]?
The value was 48.87% and 52.76%.

What about the “Population Normal (%)” value [6] of the same molecule?
Its value is 69% and 84.24%.

What about the “Population Tubulin-Different-Phenotype (%)” value [6] of the same molecule?
The value was 0%.

What about the “Total Cell Count” value [6] of the same molecule?
Its value is 1355 and 1846.
